According to ChEMBL document CHEMBL1139981, “Novel heterocyclic thyromimetics. Part 2” (Bioorg Med Chem Lett, 2007):

Tests used:
Thyroid hormone receptor = target: T1, Thyroid hormone receptor (Homo sapiens, UniProt P10827+P10828); assay: Agonist activity at THR in HepG2 cells by whole cell assay; assay type: functional, cell-based
T1 sequence (P10827 whole entry): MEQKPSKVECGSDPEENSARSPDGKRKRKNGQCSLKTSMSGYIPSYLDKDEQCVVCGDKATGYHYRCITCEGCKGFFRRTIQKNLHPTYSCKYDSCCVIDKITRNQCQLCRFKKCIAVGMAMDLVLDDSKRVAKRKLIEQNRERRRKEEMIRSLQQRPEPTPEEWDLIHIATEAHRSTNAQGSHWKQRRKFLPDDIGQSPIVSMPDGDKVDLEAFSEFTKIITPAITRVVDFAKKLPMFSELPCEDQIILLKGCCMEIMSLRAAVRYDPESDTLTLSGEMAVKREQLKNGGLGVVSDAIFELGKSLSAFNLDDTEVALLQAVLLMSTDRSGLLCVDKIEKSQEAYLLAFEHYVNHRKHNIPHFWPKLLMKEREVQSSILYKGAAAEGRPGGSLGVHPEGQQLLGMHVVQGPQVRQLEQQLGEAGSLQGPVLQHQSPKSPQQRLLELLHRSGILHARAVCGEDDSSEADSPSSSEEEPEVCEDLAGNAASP
T1 sequence (P10828 whole entry): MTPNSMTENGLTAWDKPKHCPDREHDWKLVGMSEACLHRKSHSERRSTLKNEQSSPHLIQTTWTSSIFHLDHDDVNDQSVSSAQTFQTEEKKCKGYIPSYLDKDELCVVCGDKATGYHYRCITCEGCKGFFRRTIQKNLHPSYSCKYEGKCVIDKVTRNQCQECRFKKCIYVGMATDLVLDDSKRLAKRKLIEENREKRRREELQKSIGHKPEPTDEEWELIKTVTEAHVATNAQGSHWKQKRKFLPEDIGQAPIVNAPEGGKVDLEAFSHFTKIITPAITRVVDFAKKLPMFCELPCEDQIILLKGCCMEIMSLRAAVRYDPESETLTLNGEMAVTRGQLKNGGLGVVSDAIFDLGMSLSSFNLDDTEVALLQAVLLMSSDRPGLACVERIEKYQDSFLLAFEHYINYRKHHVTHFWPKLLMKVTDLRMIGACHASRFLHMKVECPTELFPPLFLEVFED

Mus musculus [1] = assay: Increase in heart weight in C57BL/6J mouse at 0.3 mg/kg, po after 11 days; assay type: functional
Method in brief: (§1)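 C57BL/6J mice, 10-12 per group, dosed orally by gavage once daily for 11 days in solutol/ethanol/water 10:10:80. Doses were 0.1, 0.3 and 3.0 mg/kg, given as the ethyl ester. At study end, heart rate was measured by non-invasive tail cuff, then the animals were sacrificed and hearts weighed. Heart weight change is expressed versus control.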

Mus musculus [2] = assay: Increase in heart weight in C57BL/6J mouse at 3.0 mg/kg, po after 11 days; assay type: functional; method in brief: as §1
Mus musculus [3] = assay: Reduction in serum cholesterol in NMIR mouse at 3.0 mg/ kg, po after 7 days; assay type: functional; design: scale not given: the % may be the effect or the level left
Method in brief: (§2)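 At study end, blood was taken retro-orbitally. Serum cholesterol (and triglycerides) were measured enzymatically with commercial kits on an autoanalyzer. Reduction is expressed as percent versus the control group.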

Mus musculus [4] = assay: Increase in heart weight in C57BL/6J mouse at 0.1 mg/kg, po after 11 days; assay type: functional; method in brief: as §1
Mus musculus [5] = assay: Reduction in serum cholesterol in NMIR mouse at 0.1 mg/kg, po after 7 days; assay type: functional; design: scale not given: the % may be the effect or the level left; method in brief: as §2
Mus musculus [6] = assay: Reduction in serum cholesterol in NMIR mouse at 1.0 mg/ kg, po after 7 days; assay type: functional; design: scale not given: the % may be the effect or the level left; method in brief: as §2
Mus musculus [7] = assay: Reduction in serum cholesterol in NMIR mouse at 0.3 mg/ kg, po after 7 days; assay type: functional; design: scale not given: the % may be the effect or the level left; method in brief: as §2

Row | SMILES | EC50 (Thyroid hormone receptor) [nM] | further results
1 | CC(C)c1cc(Oc2c(C(C)C)cc(CC3SC(=O)NC3=O)cc2C(C)C)ccc1O (centres undefined) | 70 | 
2 | CC(C)c1cc(Oc2ccc3oc(C(=O)O)cc3c2)ccc1O | 1000 | 
3 | COc1ccc(Oc2c(Br)cc3oc(C(=O)O)cc3c2Br)cc1C(C)C | 1000 | 
4 | O=C(O)c1cc2c(Br)c(Oc3ccc(O)c(C(=O)c4ccc(F)cc4)c3)c(Br)cc2o1 | 210 | 
5 | O=C(O)c1cc2c(Br)c(Oc3ccc(O)c(C(O)c4ccc(F)cc4)c3)c(Br)cc2o1 (centres undefined) | 22 | 
6 | Cc1cc(CC2SC(=O)NC2=O)cc(C)c1Oc1ccc(O)c(C(C)C)c1 (centres undefined) | 0.08 | 
7 | Cc1cc2oc(C(=O)O)cc2c(C)c1Oc1ccc(O)c(C(C)C)c1 | 110 | 
8 | Cc1cc2c(c(C)c1Oc1ccc(O)c(C(C)C)c1)CC(CC(=O)O)O2 (centres undefined) | 5.1 | 
9 | Cc1cc2c(CC(=O)O)coc2c(C)c1Oc1ccc(O)c(C(C)C)c1 | 0.3 | Activity (Mus musculus [1]): 17%; Activity (Mus musculus [2]): 27%; Activity (Mus musculus [3]): 41%; Activity (Mus musculus [4]): 12%; Activity (Mus musculus [5]): 32%; Activity (Mus musculus [6]): 39%; Activity (Mus musculus [7]): 34%
10 | Cc1ccc(CC2CC(=O)NC(=O)S2)c(C)c1Oc1ccc(O)c(C(C)C)c1 (centres undefined) | 0.06 | 
11 | Cc1cc2c(CC(=O)O)coc2c(C)c1Oc1ccc(O)cc1 | 1000 | 
12 | CC(C)c1cc(Oc2c(Br)cc3oc(C(=O)O)cc3c2Br)ccc1O | 7 | 
